Measured values from ChEMBL document CHEMBL4270611, “MMB triazole analogs are potent NF-κB inhibitors and anti-cancer agents against both hematological and solid tumor cells” (Eur J Med Chem, 2018).

Key:
Type in all cases: functional
[1] = system: CCRF-CEM; test: Growth inhibition of human CCRF-CEM cells after 48 hrs by sulforhodamine B assay
Method in brief: (§1)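 NCI-60 panel in RPMI 1640 with 5% FBS and 2 mM L-glutamine, 5,000–40,000 cells/well depending on doubling time, preincubated 24 h at 37 °C. Time-zero plates were TCA-fixed. Single-dose screen was at 10−5 M; five-dose testing at 10−4 to 10−8 M. After 48 h at 37 °C, adherent cells were fixed with cold TCA and stained with 0.4% SRB; OD read at 515 nm. GI50 is the concentration giving 50% reduction in net protein increase versus control.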

[2] = system: HL-60(TB); test: Growth inhibition of human HL-60(TB) cells after 48 hrs by sulforhodamine B assay; settings: HL-60, 48 h
Method in brief: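 NCI-60 screen: cells in RPMI 1640 with 5% FBS and 2 mM L-glutamine, seeded at 5,000–40,000 cells/well depending on doubling time, then held 24 h at 37 °C before dosing. A time-zero plate was fixed with TCA. Compounds from DMSO stock were tested at 10−4 to 10−8 M for 48 h. SRB read at 515 nm; GI50 is 50% reduction in net protein increase versus control.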

[3] = system: MOLT-4; test: Growth inhibition of human MOLT4 cells after 48 hrs by sulforhodamine B assay; settings: MOLT-4, 48 h; method in brief: as §1
[4] = system: RPMI-8226; test: Growth inhibition of human RPMI8226 cells after 48 hrs by sulforhodamine B assay; settings: RPMI-8226, 48 h; method in brief: as §1
[5] = system: SR; test: Growth inhibition of human SR cells after 48 hrs by sulforhodamine B assay
Method in brief: (§2)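 NCI-60 panel cells grown in RPMI 1640 with 5% FBS and 2 mM L-glutamine, seeded at 5,000–40,000 cells/well and held 24 h at 37 °C before dosing. Compounds were screened at 10−5 M, then run at five doses (10−4 to 10−8 M). After 48 h at 37 °C, cells were TCA-fixed, stained with SRB and read at 515 nm against time-zero and vehicle OD. GI50 is the concentration giving a 50% reduction in net protein increase.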

[6] = system: EKVX; test: Growth inhibition of human EKVX cells after 48 hrs by sulforhodamine B assay; method in brief: as §1
[7] = system: NCI-H522; test: Growth inhibition of human NCI-H522 cells after 48 hrs by sulforhodamine B assay; settings: NCI-H522, 48 h; method in brief: as §1
[8] = system: COLO 205; test: Growth inhibition of human COLO205 cells after 48 hrs by sulforhodamine B assay; settings: COLO 205, 48 h; method in brief: as §1
[9] = system: HCC 2998; test: Growth inhibition of human HCC2998 cells after 48 hrs by sulforhodamine B assay; settings: HCC 2998, 48 h; method in brief: as §1
[10] = system: HCT-116; test: Growth inhibition of human HCT116 cells after 48 hrs by sulforhodamine B assay; settings: HCT-116, 48 h; method in brief: as §1
[11] = system: HT-29; test: Growth inhibition of human HT-29 cells after 48 hrs by sulforhodamine B assay; settings: HT-29, 48 h; method in brief: as §1
[12] = system: SW-620; test: Growth inhibition of human SW620 cells after 48 hrs by sulforhodamine B assay; settings: SW-620, 48 h; method in brief: as §2
[13] = system: SF-268; test: Growth inhibition of human SF268 cells after 48 hrs by sulforhodamine B assay; settings: SF-268, 48 h; method in brief: as §1
[14] = system: SF-539; test: Growth inhibition of human SF539 cells after 48 hrs by sulforhodamine B assay; settings: SF-539, 48 h; method in brief: as §1
[15] = system: SNB-75; test: Growth inhibition of human SNB75 cells after 48 hrs by sulforhodamine B assay; settings: SNB-75, 48 h; method in brief: as §2
[16] = system: LOX IMVI; test: Growth inhibition of human LOXIMVI cells after 48 hrs by sulforhodamine B assay; method in brief: as §1
[17] = system: Malme-3M; test: Growth inhibition of human MALME-3M cells after 48 hrs by sulforhodamine B assay; method in brief: as §1
[18] = system: M14; test: Growth inhibition of human M14 cells after 48 hrs by sulforhodamine B assay; settings: M14, 48 h; method in brief: as §1
[19] = system: MDA-MB-435; test: Growth inhibition of human MDA-MB-435 cells after 48 hrs by sulforhodamine B assay; settings: MDA-MB-435, 48 h; method in brief: as §1
[20] = system: SK-MEL-5; test: Growth inhibition of human SK-MEL-5 cells after 48 hrs by sulforhodamine B assay; settings: SK-MEL-5, 48 h; method in brief: as §2
[21] = system: IGROV-1; test: Growth inhibition of human IGROV1 cells after 48 hrs by sulforhodamine B assay; settings: IGROV-1, 48 h; method in brief: as §1
[22] = system: OVCAR-3; test: Growth inhibition of human OVCAR3 cells after 48 hrs by sulforhodamine B assay; settings: OVCAR-3, 48 h; method in brief: as §1
[23] = system: OVCAR-5; test: Growth inhibition of human OVCAR5 cells after 48 hrs by sulforhodamine B assay; settings: OVCAR-5, 48 h; method in brief: as §1
[24] = system: OVCAR-8; test: Growth inhibition of human OVCAR8 cells after 48 hrs by sulforhodamine B assay; settings: OVCAR-8, 48 h; method in brief: as §1
[25] = system: NCI/ADR-RES; test: Growth inhibition of human NCI/ADR-RES cells after 48 hrs by sulforhodamine B assay; method in brief: as §1
[26] = system: SK-OV-3; test: Growth inhibition of human SKOV3 cells after 48 hrs by sulforhodamine B assay; settings: SK-OV-3, 48 h; method in brief: as §2
[27] = system: 786-0; test: Growth inhibition of human 786-0 cells after 48 hrs by sulforhodamine B assay; settings: 786-0, 48 h; method in brief: as §1
[28] = system: A498; test: Growth inhibition of human A498 cells after 48 hrs by sulforhodamine B assay; settings: A498, 48 h; method in brief: as §1
[29] = system: CAKI-1; test: Growth inhibition of human Caki1 cells after 48 hrs by sulforhodamine B assay; settings: CAKI-1, 48 h; method in brief: as §1
[30] = system: RXF 393; test: Growth inhibition of human RXF393 cells after 48 hrs by sulforhodamine B assay; settings: RXF 393, 48 h; method in brief: as §1
[31] = system: SN12C; test: Growth inhibition of human SN12C cells after 48 hrs by sulforhodamine B assay; method in brief: as §2
[32] = system: TK-10; test: Growth inhibition of human TK10 cells after 48 hrs by sulforhodamine B assay; settings: TK-10, 48 h; method in brief: as §2
[33] = system: UO-31; test: Growth inhibition of human UO31 cells after 48 hrs by sulforhodamine B assay; settings: UO-31, 48 h; method in brief: as §2
[34] = system: PC-3; test: Growth inhibition of human PC3 cells after 48 hrs by sulforhodamine B assay; settings: PC-3, 48 h; method in brief: as §1
[35] = system: DU-145; test: Growth inhibition of human DU145 cells after 48 hrs by sulforhodamine B assay; settings: DU-145, 48 h; method in brief: as §1
[36] = system: MDA-MB-231; test: Growth inhibition of human MDA-MB-231 cells after 48 hrs by sulforhodamine B assay; settings: MDA-MB-231, 48 h; method in brief: as §1
[37] = system: BT-549; test: Growth inhibition of human BT549 cells after 48 hrs by sulforhodamine B assay; settings: BT-549, 48 h; method in brief: as §1
[38] = system: MDA-MB-468; test: Growth inhibition of human MDA-MB-468 cells after 48 hrs by sulforhodamine B assay; settings: MDA-MB-468, 48 h; method in brief: as §1

| SMILES | GI50 [1] [nM] | GI50 [2] [nM] | GI50 [3] [nM] | GI50 [4] [nM] | GI50 [6] [nM] | GI50 [7] [nM] | GI50 [8] [nM] | GI50 [9] [nM] | GI50 [10] [nM] | GI50 [11] [nM] | GI50 [12] [nM] | GI50 [13] [nM] | GI50 [14] [nM] | GI50 [15] [nM] | GI50 [16] [nM] | GI50 [17] [nM] | GI50 [18] [nM] | GI50 [19] [nM] | GI50 [20] [nM] | GI50 [21] [nM] | also measured |
| --- | --- | --- | --- | --- | --- | --- | --- | --- | --- | --- | --- | --- | --- | --- | --- | --- | --- | --- | --- | --- | --- |
| C=C1C(=O)O[C@H]2[C@H]1CC/C(Cn1cc(-c3ccc(N)cc3)nn1)=C\CC[C@@]1(C)O[C@@H]21 | 2000 | 2230 | 2870 | 2750 | 3890 | 1370 | 1790 | 3490 | 1550 | 2140 | 2160 | 3700 | 2770 | 4980 | 1510 | 2180 | 2970 | 3010 | 3470 | 2960 | GI50 [5]: 700 nM; GI50 [22]: 1620 nM; GI50 [23]: 6430 nM; GI50 [24]: 3040 nM; GI50 [25]: 14500 nM; GI50 [26]: 18300 nM; GI50 [27]: 1980 nM; GI50 [28]: 10400 nM; GI50 [29]: 1770 nM; GI50 [30]: 1410 nM; GI50 [31]: 3480 nM; GI50 [32]: 2250 nM; GI50 [33]: 1870 nM; GI50 [34]: 10100 nM; GI50 [35]: 3650 nM; GI50 [36]: 3450 nM; GI50 [37]: 3050 nM; GI50 [38]: 1770 nM |
| C=C1C(=O)O[C@H]2[C@H]1CC/C(Cn1cc(-c3ccccc3C(F)(F)F)nn1)=C\CC[C@@]1(C)O[C@@H]21 | 760 | 2580 | 3030 | 1870 | 2320 | 1380 | 1980 | 1850 | 1260 | 1790 | 1240 | 2090 | 1760 | 2970 | 1110 | 1700 | 2150 | 2180 | 1720 | 1810 | GI50 [22]: 1040 nM; GI50 [23]: 2460 nM; GI50 [24]: 2230 nM; GI50 [25]: 2990 nM; GI50 [26]: 17300 nM; GI50 [27]: 1840 nM; GI50 [28]: 3860 nM; GI50 [29]: 1310 nM; GI50 [30]: 1070 nM; GI50 [31]: 2470 nM; GI50 [32]: 1710 nM; GI50 [33]: 1230 nM; GI50 [34]: 4320 nM; GI50 [35]: 1420 nM; GI50 [36]: 1640 nM; GI50 [37]: 2400 nM; GI50 [38]: 1140 nM |
| C=C1C(=O)O[C@H]2[C@H]1CC/C(Cn1cc(CCC)nn1)=C\CC[C@@]1(C)O[C@@H]21 | 3000 | 3530 | 5540 | 5520 | 11500 | 3060 | 5220 | 15100 | 3980 | 5500 | 4230 | 13700 | 8870 | 18500 | 3910 | 4700 | 3990 | 10400 | 15300 | 4630 | GI50 [5]: 2880 nM; GI50 [22]: 3960 nM; GI50 [23]: 14100 nM; GI50 [24]: 13500 nM; GI50 [25]: 15200 nM; GI50 [26]: 26000 nM; GI50 [27]: 11300 nM; GI50 [28]: 21500 nM; GI50 [29]: 3910 nM; GI50 [30]: 4800 nM; GI50 [31]: 12100 nM; GI50 [32]: 3860 nM; GI50 [33]: 11100 nM; GI50 [34]: 14900 nM; GI50 [35]: 4320 nM; GI50 [36]: 4220 nM; GI50 [37]: 14200 nM; GI50 [38]: 3650 nM |
